From ChEMBL document CHEMBL2163328, “Inhibition of TNF-α-Induced Inflammation by andrographolide via down-regulation of the PI3K/Akt signaling pathway” (J Nat Prod, 2011)
Each block holds one compound with its values, some of them ahead of it. Activity calls are given as the source filed them. The rule behind the calls is not given here.

Legend:
HUVEC [1] = experiment: Induction of NFkappaB activation in HUVEC by EMSA; type: cell-based; details: Homo sapiens
In short: (§1)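 EMSA: nuclear extracts prepared by hypotonic then hypertonic (400 mM KCl) extraction. 2 μg nuclear protein incubated with biotin-labeled NF-κB probe and poly(dI-dC) at room temperature for 30 min. Complexes separated on 6% TBE-PAGE, transferred to nylon and detected with streptavidin-HRP. Specificity checked with 100-fold excess unlabeled and mutant oligonucleotides.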

HUVEC [2] = experiment: Inhibition of TNFalpha-stimulated ICAM-1 mRNA expression in HUVEC at 20 uM pretreated for 16 hrs before TNFalpha challenge measured after 6 hrs by RT-PCR analysis; type: functional, cell-based; details: Homo sapiens
In short: (§2)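 HUVEC pretreated 16 h, then TNF-α 1 ng/mL for 6 h. Total RNA isolated with TRIzol; 4 μg reverse-transcribed with M-MLV RT and oligo(dT). ICAM-1 amplified for 32 cycles (94 °C 1 min, 55 °C 1 min, 72 °C 2 min) after 95 °C for 5 min. Normalized to GAPDH; products resolved on 1% agarose and quantified by densitometry.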

HUVEC [3] = experiment: Inhibition of TNFalpha-stimulated human ICAM-1 promoter activity expressed in HUVEC assessed as […] activity at 20 uM pretreated for 30 mins before TNFalpha challenge measured after 5 hrs by luciferase reporter gene assay; type: functional, cell-based
In short: (§3)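 HUVEC transiently transfected by nanofection with human ICAM-1 promoter-luciferase (pIC339) plus pSV-β-galactosidase for 4 h. Pretreated 30 min, then TNF-α 1 ng/mL for 5 h. Luciferase activity measured in lysate supernatants and normalized to β-galactosidase activity for transfection efficiency. Three independent experiments.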

[4] = target: RAC-alpha serine/threonine-protein kinase (Homo sapiens) (UniProt P31749); experiment: Inhibition of activated Akt1 phosphorylation at Ser473 expressed in HUVEC transfected with activated AKT1 assessed as pAKT level at 10 uM after 16 hrs by Western blot analysis (reference value: 272%); type: cell-based; set-up: scale not given: the % may be the effect or the level left
Sequence of RAC-alpha serine/threonine-protein kinase (Homo sapiens) (P31749 whole entry): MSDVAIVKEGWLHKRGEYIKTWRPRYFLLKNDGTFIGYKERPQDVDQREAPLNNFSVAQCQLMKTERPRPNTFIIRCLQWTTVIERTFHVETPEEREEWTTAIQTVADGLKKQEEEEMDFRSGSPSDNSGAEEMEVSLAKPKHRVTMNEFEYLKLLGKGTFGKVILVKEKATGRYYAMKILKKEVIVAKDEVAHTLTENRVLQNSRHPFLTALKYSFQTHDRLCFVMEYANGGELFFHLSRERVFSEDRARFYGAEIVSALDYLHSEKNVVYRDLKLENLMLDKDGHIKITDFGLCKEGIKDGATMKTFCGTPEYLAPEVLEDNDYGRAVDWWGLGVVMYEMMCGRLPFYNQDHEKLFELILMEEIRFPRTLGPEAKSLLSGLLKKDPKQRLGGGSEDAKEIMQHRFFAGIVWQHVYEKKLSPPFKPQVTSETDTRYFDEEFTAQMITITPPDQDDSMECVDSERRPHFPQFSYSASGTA

[5] = target: RAC-alpha serine/threonine-protein kinase (Homo sapiens) (UniProt P31749); experiment: Inhibition of TNFalpha-stimulated Akt1 phosphorylation at Ser473 assessed as pAKT level in HUVEC at 10 uM pretreated for 16 hrs before TNFalpha challenge measured after 6 hrs by Western blot analysis (reference value: 249%); set-up: scale not given: the % may be the effect or the level left
[6] = target: RAC-alpha serine/threonine-protein kinase (Homo sapiens) (UniProt P31749); experiment: Inhibition of TNFalpha-stimulated AKT1-mediated ICAM-1 expression in HUVEC assessed as ICAM1 level at 10 uM pretreated for 16 hrs before TNFalpha challenge measured after 6 hrs by Western blot analysis (reference value: 345%); type: cell-based; set-up: scale not given: the % may be the effect or the level left
[7] = target: RAC-alpha serine/threonine-protein kinase (Homo sapiens) (UniProt P31749); experiment: Inhibition of TNFalpha-stimulated ICAM-1 expression in HUVEC transfected with activated AKT1 assessed as ICAM1 level at 10 uM incubated for 16 hrs by Western blot (reference value: 249%); type: cell-based; set-up: scale not given: the % may be the effect or the level left
HUVEC [8] = experiment: Inhibition of TNFalpha-stimulated DNA binding activity of NFkappaB in HUVEC at 5 to 20 uM pretreated for 16 hrs before TNFalpha challenge measured after 30 mins by EMSA; type: cell-based; details: Homo sapiens; in short: as §1
HUVEC [9] = experiment: Inhibition of TNFalpha-stimulated cell surface ICAM-1 expression in HUVEC at 5 to 20 uM pretreated for 16 hrs before TNFalpha challenge measured after 6 hrs by flow cytometry; type: functional, cell-based; details: Homo sapiens
In short: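 Cell-surface ICAM-1 by flow cytometry. HUVEC pretreated 16 h, then TNF-α 1 ng/mL for 6 h. Cells detached with trypsin and stained with FITC anti-ICAM-1 at 4 °C for 45 min in the dark. Washed three times in cold PBS before analysis. Three independent experiments.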

HUVEC [10] = experiment: Inhibition of TNFalpha-stimulated HUVEC adhesion to BCECF-AM-labeled human HL60 cells at 20 uM pretreated for 16 hrs before TNFalpha challenge measured after 6 hrs by fluorescence assay; type: functional
In short: (§4)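 HUVEC grown to 80% confluence, pretreated 16 h, then TNF-α 1 ng/mL for 6 h. Co-incubated with 4 × 10^5 BCECF-AM-labeled HL-60 cells per well, 37 °C, 30 min. Nonadherent cells removed by inverted centrifugation at 100g for 5 min. Bound cells lysed in 1% SDS; fluorescence read at ex 490/em 520 nm and converted to adherent cells/well by standard curve. Three independent experiments.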

[11] = Cytotoxicity against TNFalpha-stimulated HUVEC assessed as cell viability at 20 uM pretreated for 16 hrs before TNFalpha challenge measured after 6 hrs by MTT assay (reference value: 103.8 +/- 6.1%); type: cell-based; details: human, TNFalpha-stimulated HUVEC cells; read-out: Activity
[12] = Cytotoxicity against TNFalpha-stimulated HUVEC assessed as cell viability at 10 uM pretreated for 16 hrs before TNFalpha challenge measured after 6 hrs by MTT assay (reference value: 103.8 +/- 6.1%); type: cell-based; details: human, TNFalpha-stimulated HUVEC cells; read-out: Activity
HUVEC [13] = experiment: Toxicity assessed as induction of HUVEC adhesion to BCECF-AM-labeled human HL60 cells by fluorescence assay; type: cell-based; in short: as §4
[14] = Cytotoxicity against TNFalpha-stimulated HUVEC assessed as cell viability at 5 uM pretreated for 16 hrs before TNFalpha challenge measured after 6 hrs by MTT assay (reference value: 103.8 +/- 6.1%); type: cell-based; details: human, TNFalpha-stimulated HUVEC cells; read-out: Activity
HUVEC [15] = experiment: Toxicity in HUVEC assessed as induction of ICAM-1 expression at 5 to 20 uM measured after 6 hrs by Western blot analysis; type: cell-based; details: human
HUVEC [16] = experiment: Inhibition of TNFalpha-stimulated total ICAM-1 expression in HUVEC at 5 to 20 uM pretreated for 16 hrs before TNFalpha challenge measured after 6 hrs by Western blot analysis; type: functional, cell-based; details: Homo sapiens
In short: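 HUVEC pretreated 16 h, then TNF-α 1 ng/mL for 6 h. Lysed in Tris/EDTA/PMSF/aprotinin buffer at pH 7.4; equal protein run on SDS-PAGE and transferred to PVDF. Blocked in 5% milk at 4 °C overnight, probed with anti-ICAM-1 and HRP secondary. ECL detection with densitometric quantitation. Means ± SD, n = 3.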

[17] = target: RAC-alpha serine/threonine-protein kinase (Homo sapiens) (UniProt P31749); experiment: Induction of Akt1 phosphorylation at Ser473 expressed in HUVEC by Western blot analysis; type: cell-based
[18] = target: Transcription factor p65 (Homo sapiens) (UniProt Q04206); experiment: Inhibition of TNFalpha-stimulated NFkappaB activation in HUVEC assessed as reduction of nuclear p65 level at 20 uM pretreated for 16 hrs before TNFalpha challenge measured after 30 mins by […]
Sequence of Transcription factor p65 (Homo sapiens) (Q04206 whole entry): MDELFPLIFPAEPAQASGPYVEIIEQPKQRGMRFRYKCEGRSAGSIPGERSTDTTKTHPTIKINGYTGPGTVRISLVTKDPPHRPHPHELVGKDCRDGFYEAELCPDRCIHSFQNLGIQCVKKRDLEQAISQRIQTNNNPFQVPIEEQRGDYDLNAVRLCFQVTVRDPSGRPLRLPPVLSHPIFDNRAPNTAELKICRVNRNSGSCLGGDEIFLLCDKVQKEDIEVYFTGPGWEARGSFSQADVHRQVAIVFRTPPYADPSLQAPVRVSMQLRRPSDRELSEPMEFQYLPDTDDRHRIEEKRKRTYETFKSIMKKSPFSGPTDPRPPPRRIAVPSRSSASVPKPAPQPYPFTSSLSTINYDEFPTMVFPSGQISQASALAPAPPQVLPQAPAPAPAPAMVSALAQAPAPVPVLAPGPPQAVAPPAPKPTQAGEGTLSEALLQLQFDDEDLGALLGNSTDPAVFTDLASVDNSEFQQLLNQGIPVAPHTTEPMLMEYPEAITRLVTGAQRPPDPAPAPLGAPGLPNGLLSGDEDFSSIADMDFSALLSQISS

HUVEC [19] = experiment: Inhibition of TNFalpha-stimulated NFkappaB activation in HUVEC assessed as reduction of IkappaB degradation at 20 uM pretreated for 16 hrs before TNFalpha challenge measured after 30 mins by […]; type: cell-based; details: Homo sapiens
[20] = target: RAC-alpha serine/threonine-protein kinase (Homo sapiens) (UniProt P31749); experiment: Inhibition of TNFalpha-stimulated Akt1 phosphorylation at Ser473 in HUVEC at 20 uM pretreated for 16 hrs before TNFalpha challenge measured after 15 mins by Western blot analysis
HUVEC [21] = experiment: Inhibition of TNFalpha-stimulated ICAM-1 mRNA expression in HUVEC at 10 to 25 uM pretreated for 16 hrs before TNFalpha challenge measured after 6 hrs by RT-PCR analysis; type: functional, cell-based; details: Homo sapiens; in short: as §2
HUVEC [22] = experiment: Inhibition of TNFalpha-stimulated human ICAM-1 promoter activity expressed in HUVEC assessed as […] activity at 10 to 25 uM pretreated for 30 mins before TNFalpha challenge measured after 5 hrs by luciferase reporter gene assay; type: functional, cell-based; in short: as §3
HUVEC [23] = experiment: Inhibition of TNFalpha-stimulated DNA binding activity of NFkappaB in HUVEC at 10 to 25 uM pretreated for 16 hrs before TNFalpha challenge measured after 30 mins by EMSA; type: cell-based; details: Homo sapiens; in short: as §1

inhibition (HUVEC [3]): Active
Activity [4]: 111%
Activity [5]: 127%
Activity [6]: 36%
Activity [7]: 177%
inhibition (HUVEC [8]): Active
Activity [17]: inactive
inhibition [18]: Active
inhibition [20]: Active
Structure (SMILES): C=C1CC[C@@H]2[C@](C)(CO)[C@H](O)CC[C@@]2(C)[C@@H]1C/C=C1/C(=O)OC[C@H]1O [ANDROGRAPHOLIDE]
Activity (HUVEC [1]): inactive
inhibition (HUVEC [2]): Active
inhibition (HUVEC [9]): Active
inhibition at 20 µM (HUVEC [10]): 73%
viability at 6 h, 20 µM [11]: 87.5%
viability at 6 h, 10 µM [12]: 94.6%
Activity (HUVEC [13]): Non-toxic
viability at 6 h, 5 µM [14]: 96.4%
Activity (HUVEC [15]): Non-toxic
inhibition (HUVEC [16]): Active
inhibition (HUVEC [19]): Active

inhibition (HUVEC [22]): Active
inhibition (HUVEC [23]): Active
Structure (SMILES): O=c1cc(N2CCOCC2)oc2c(-c3ccccc3)cccc12
inhibition (HUVEC [21]): Active
